Assay outcomes from PubChem.
Compounds with a hit are over-represented: about 4.1% of the library has one in this group of screens.
SMARCA2 act = SMARCA2 (BRM) function activators, primary screen, cell-based, luminescence, high throughput; actives 1% (n = 370,000); activation, % at 9.1 µM; MG213 cells, MMTV-luciferase reporter, dexamethasone, overnight; in the data active = activation above about 7.8%;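 also: 0% = vehicle wells and 100% = reference activator wells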
MC4R antag cAMP = MC4R antagonists of cAMP signaling, primary screen, cell-based, TR-FRET, antagonist arm of biased-ligand search. Melanocortin receptor 4 (Homo sapiens), P32245. MC4R-expressing cells, MTII-stimulated cAMP, LANCE TR-FRET. inhibition, % at 6.5 µM. actives 0.48% (n = 360,000);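 active = inhibition above its plate's cutoff, the mean of tested wells on that plate plus 3 SD, cut at about 29% in these data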;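 also: 0% = Melanotan II alone and 100% = Melanotan II plus saturating MCL0020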
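Assay system: U2OS cells stably expressing human melanocortin 4 receptor (MC4R) / Dosing: 6.5 µM / Timing: compound 30 min, challenge 1 h, detection 1 h / Measured by: Eu-cAMP/anti-cAMP TR-FRET, emission 671 nm / Replicates: singlicate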
MPTP inh = mitochondrial permeability transition pore inhibitors, primary screen, biochemical, isolated mouse mitochondria, absorbance | Ca2+ swelling absorbance, 30 min | inhibition, % at 10 µM | actives 1.4% (n = 360,000);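 active = inhibition of 50% or more, scaled per plate between neutral and stimulator controls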;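 also: 0% = DMSO wells given calcium and 100% = 1 mM EGTA wells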
ATG4B inhibitor = ATG4B protease inhibitors, primary screen, biochemical, fluorescence, uHTS | Cysteine protease ATG4B (Homo sapiens), Q9Y4P1 | ATG4B cleavage of LC3-PLA2, NBD-HPC fluorescence, 1 h | inhibition, % at 8.33 µM | actives 0.51% (n = 340,000) | AID 504462, 2011; in the data active = inhibition above about 40%
Target sequence (Q9Y4P1 whole entry, looked up): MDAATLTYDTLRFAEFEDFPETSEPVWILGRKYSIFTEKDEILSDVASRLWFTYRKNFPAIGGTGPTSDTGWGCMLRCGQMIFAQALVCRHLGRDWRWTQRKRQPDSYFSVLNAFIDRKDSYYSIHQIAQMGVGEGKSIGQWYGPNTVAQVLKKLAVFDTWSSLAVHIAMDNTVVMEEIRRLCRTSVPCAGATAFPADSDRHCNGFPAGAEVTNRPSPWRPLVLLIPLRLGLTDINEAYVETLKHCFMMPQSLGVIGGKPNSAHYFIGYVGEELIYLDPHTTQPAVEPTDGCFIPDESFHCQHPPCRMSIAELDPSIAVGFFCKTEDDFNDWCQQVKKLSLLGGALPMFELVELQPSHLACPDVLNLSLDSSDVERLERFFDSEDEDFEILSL
MC4R barr agon = MC4R agonists recruiting beta-arrestin, primary screen, cell-based, luminescence, agonist arm of biased-ligand search; Melanocortin receptor 4 (Homo sapiens), P32245; U2OS MC4R beta-arrestin complementation; percent of melanotan II response, DMSO zero; activation, % at 8.9 µM; actives 0.98% (n = 360,000); AID 540308, 2011;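 active = activation above a per-plate cutoff, the mean activation of sample wells on that plate plus 3 SD, cut at about 8% in these data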
An asterisk follows results filed as active; nt = no result shown.

SMILES | SMARCA2 act | MC4R antag cAMP | MPTP inh | ATG4B inhibitor | MC4R barr agon
COc1cccc(C(=O)COC(=O)c2ccc(NC(=O)c3ccccc3)cc2)c1 | -2 | 0 | 0 | -6 | 8.7*
COc1ccc(N(C(=O)CCl)C(C(=O)NC2CCCCC2)c2cccnc2)cc1 (stereo not given) | -6 | -4 | 1 | -2 | 8.7*
COC(=O)[C@]12C[C@H](CC(=O)NCc3cccs3)C(=O)N(CCC3=CCCCC3)C1=C[C@H](COCc1ccccc1)O[C@@H]2C | -5 | nt | nt | nt | nt
COc1ccc(S[C@]2(C(=O)N3CCOCC3)CC(=O)N(C(=O)C3CC3)[C@@H]2c2ccc(OC)cc2)cc1 | -3 | nt | nt | nt | nt
Cc1cccc(Cn2cc(SCC(=O)Nc3nccs3)c3ccccc32)c1 | 1 | -6 | 2 | -2 | 8.7*
CCC(=O)NC(=S)Nc1ccc(NC(=O)COc2ccc(Cl)cc2Cl)cc1 | nt | 1 | 0 | -2 | 18*
C=CCN(CC#CC(=C)C)Cc1ccc(OC)cc1OC | -5 | nt | nt | nt | nt
CS(=O)(=O)N(CC(=O)Nc1cccc([N+](=O)[O-])c1)c1ccccc1F | -1 | 4 | 1 | -5 | -2
COc1ccc(Cn2cc(CN3[C@@H](CC(C)C)COc4cccc(F)c4S3(=O)=O)nn2)cc1 | 2 | nt | nt | nt | nt
Cc1cc(C)c(S(=O)(=O)NCCc2ccccc2)c(C)c1 | 3 | -8 | 1 | -8 | 8.4*
CCCCCCN1Cc2ccccc2C1 | 0 | 3 | -1 | 2 | 0
O=C(CSc1nnnn1-c1ccc(Cl)cc1)NC(=O)Nc1ccc2c(c1)OCCO2 | 2 | -3 | 7 | -11 | 9.3*
Cc1c(NC(=O)CN2C(=O)NC(C)(c3ccccc3)C2=O)c(=O)n(-c2ccccc2)n1C (stereo not given) | -4 | 29* | -2 | 11 | 0
Cc1ccc(C)c(NC(=O)C2C3CCCC2C3c2ccccc2)c1 (stereo not given) | -1 | 5 | 0 | -15 | 0
COc1cc(C(=O)NC(c2ccccc2)c2ccccc2)cc(OC)c1OC | -2 | 8 | 0 | -11 | 9.4*
Cc1ccc(NC(=O)Cc2ccccc2Cl)cc1S(=O)(=O)N(C)C | -5 | 12 | 6 | -15 | 3
COc1cccc(-c2cccc3c4c([nH]c23)[C@@H]2C[C@H]3[C@@H](C(=O)N2CC4)[C@H](C)ON3C)c1 | -4 | nt | nt | nt | nt
CN1CCCCC(NC(=O)c2ccc(F)c(F)c2)C1=O (stereo not given) | 1 | nt | nt | nt | nt
NC(=O)c1c(N)[nH]c(C(=O)c2ccccc2)c1-c1ccccc1Cl | 1 | nt | nt | nt | nt
COc1cc(/C=N/n2cnnc2)ccc1OCc1ccc(C)cc1 | 1 | -8 | 0 | -8 | -1
O=C(Nc1ccc(F)cc1)OCc1cn(Cc2ccccc2C(F)(F)F)nn1 | -2 | nt | nt | nt | nt
CCn1c(=S)sc2c(=O)n(CC(=O)Nc3ccc(Cl)cc3)c(C)nc21 | -2 | 25 | 9 | -9 | 8.6*
COc1cc2sc3ccc(C#CC4(O)CCCCC4)cc3c(=O)c2cc1OC | 7.8* | 10 | -1 | 10 | -1
CCCc1[nH]n(-c2ccc([N+](=O)[O-])cc2)c(=O)c1C=NCCc1c[nH]c2ccccc12 | -1 | 11 | 13 | 2 | 0
CCOC(=O)N1C(=O)C[C@](Sc2ccc(OC)cc2)(C(=O)N2CCOCC2)[C@H]1c1ccc(OC)cc1 | 1 | nt | nt | nt | nt
SMILES | SMARCA2 act | MC4R antag cAMP | MPTP inh | ATG4B inhibitor | MC4R barr agon
O=C(Nc1ccc2c(c1)OCO2)O[C@@H]1C[C@H]2CCCC(=O)N3CC[C@@H](C1)[C@@H]23 | 1 | 2 | -1 | -1 | -2
Cc1cccc(N(C(=O)Nc2ccccc2)C2=NCC(C)S2)c1 (stereo not given) | 1 | -1 | 0 | -2 | 0
CC(C)(C)c1ccc(C(=O)Nc2nnc(Cc3c[nH]c4ccccc34)s2)cc1 | -2 | 9 | 8 | -7 | 8.3*
Cc1ccc(C(=O)N/C(=C\c2ccco2)C(=O)NCc2cccnc2)cc1 | 8.0* | 7 | 0 | -2 | -2
CCCCNC(=O)C1CCCN1C(=O)Nc1cccc(C)c1 (stereo not given) | -3 | nt | nt | nt | nt
Cc1ccc(Cn2nnc3c2-c2ccccc2S(=O)(=O)N(C)C3)cc1 | -6 | nt | nt | nt | nt
O=C(Nc1ccncc1)c1cc(-c2ccccc2)nc2ccccc12 | 1 | 17 | 0 | nt | 9.3*
CSc1ccc(/C=N/Nc2ccc(Cl)c(C(=O)O)c2)cc1 | 7.9* | 16 | -3 | -4 | 0
COc1ccc2ccccc2c1-c1sc(Nc2ccccc2)n[n+]1-c1ccc(F)cc1 | -2 | -4 | 45 | 9 | 12*
COc1ccc(-c2cn3cc(Br)cnc3n2)cc1 | 7.9* | -2 | 0 | 9 | 2
CCN(CC)CCNC(=S)Nc1ccc2nc(N3CCN(C)CC3)cc(C)c2c1 | 5 | 15 | -2 | -3 | 0
O=C(CSc1nnc(SCc2ccccc2)s1)N/N=C/C=C\c1ccco1 | -4 | 3 | 4 | 22 | -1
OC[C@@H]1CC[C@@H]2O[C@H](CCc3ccc(-c4ccc(F)cc4)cc3)[C@@H](n3cc(C4CC4)nn3)C[C@@H]2O1 | -2 | nt | nt | nt | nt
c1ccc2c(c1)cnc1ccccc12 | 2 | -5 | 4 | -11 | 0
C/C(=N\NC(=O)CNc1cccc(C(F)(F)F)c1)c1ccc(Br)cc1 | -3 | 8 | 0 | -9 | 8.3*
CCOP(=O)(OCC)C(NC(=O)Nc1ccc(Cl)c(Cl)c1)C(N)=O (stereo not given) | -4 | 2 | 40 | -13 | -2
[O-][n+]1onc2c1CCc1c-2nn(-c2ccccc2Cl)[n+]1[O-] | -2 | 37* | -2 | 3 | 5
COc1ccc(NC(=O)CCCCCN2C(=O)c3cccc([N+](=O)[O-])c3C2=O)c(OC)c1 | -1 | 16 | 0 | -3 | 0
Cc1ccc(NC(=O)Nc2ccc(Cl)c(Cl)c2)nc1 | -2 | 2 | -1 | 4 | 3
CC(C)(C)c1ccc(C(=O)Cn2nc(C(=O)O)c3ccccc3c2=O)cc1 | -2 | 1 | 1 | 1 | 8.7*
Cc1ccc(NC(=S)NNC(=O)CSc2nc3sc4c(c3c(=O)n2-c2ccccc2)CCCC4)cc1 | 1 | nt | nt | nt | nt
CCN(CC)S(=O)(=O)c1ccc(N/N=C(\C)c2ccc3c(c2)OCO3)c([N+](=O)[O-])c1 | 0 | 3 | 2 | 1 | 1
COc1cccc(C2CC(c3ccc(Cl)cc3Cl)Nc3nc(N)nn32)c1 (stereo not given) | 0 | 11 | -2 | 5 | 9.2*
C[C@@H](C[C@@H](O)[C@H](O)C(C)(C)O)[C@@H]1CC[C@]2(C)C3=CC[C@H]4C(C)(C)C(=O)CC[C@]4(C)[C@H]3CC[C@@]12C | -1 | 4 | 5 | -10 | 9.4*
S=C(Nc1ccc(I)cc1)OC1CCC12CCC(c1ccccc1)CC2 (stereo not given) | -1 | nt | nt | nt | nt
